From ChEMBL document CHEMBL1153088, “Discovery of benzo[g]indol-3-carboxylates as potent inhibitors of microsomal prostaglandin E(2) synthase-1” (Bioorg Med Chem, 2009) come the findings set out here.

The source made the active and inactive calls. No cut-off for these calls is given here.

The subject of data set [1] is Rattus norvegicus. Nature of the data set: Antiinflammatory activity in Wistar Han rat assessed as reduction in inflammatory cell numbers at 4 mg/kg, ip administered 30 mins before carrageenan challenge. Also noted: dose 4 mg/kg. In kind it is functional, organism-based.
The subject of data set [2] is Mus musculus. Nature of the data set: Antiinflammatory activity in CD1 mouse assessed as inhibition of carrageenan-induced paw edema at 4 mg/kg, ip administered 30 mins before carrageenan challenge relative to untreated control. The format is functional. The note with it: route intraperitoneal. The procedure, abridged: (§1)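 Male adult CD1 mice, n=10 per group, given the compound ip (vehicle 2% DMSO) 30 min before subplantar 1% λ-carrageenan in saline (0.05 ml). Paw volume was measured double blind by hydroplethysmometer just before injection and at 2, 4 and 6 h. Inhibition was taken at the 4 h reading versus vehicle.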
On the technique in general: Carrageenan injected into the paw causes an acute inflammation.

Data set [3] relates to Mus musculus. Nature of the data set: Antiinflammatory activity in CD1 mouse assessed as inhibition of carrageenan-induced paw edema at 0.25 mg/kg, ip administered 30 mins before carrageenan challenge relative to untreated control. In kind it is functional. To be noted: route intraperitoneal. In outline:
as §1

Data set [4] has as its system Rattus norvegicus. Nature of the data set: Antiinflammatory activity in Wistar Han rat assessed as reduction in exudate volume at 4 mg/kg, ip administered 30 mins before carrageenan challenge. In kind it is functional, organism-based. Further details: dose 4 mg/kg.
The target of data set [5] is Prostaglandin G/H synthase 1 (Homo sapiens) (UniProt P23219). Nature of the data set: Inhibition of COX1 in platelets assessed as inhibition of 12-HHT formation at 10 uM by RP-HPLC. The procedure, abridged:
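Freshly isolated human platelets (10^8/ml PBS with 1 mM CaCl2) were preincubated with compound (DMSO ≤0.3%), then stimulated with 5 µM AA for 5 min at 37 °C. 12-HHT was extracted and quantified by RP-HPLC. Mean ± SE, n=3–5.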

The subject of data set [6] is Rattus norvegicus. Nature of the data set: Antiinflammatory activity in Wistar Han rat assessed as 6-Keto PGF1alpha level at 4 mg/kg, ip administered 30 mins before carrageenan challenge (reference value: 3.00 +/- 1.02 ng). The format is functional. The note with it: route intraperitoneal.
The subject of data set [7] is Mus musculus. Nature of the data set: Antiinflammatory activity in CD1 mouse assessed as inhibition of carrageenan-induced paw edema at 1 mg/kg, ip administered 30 mins before carrageenan challenge relative to untreated control. In kind it is functional. The note with it: route intraperitoneal. In outline:
as §1

The target in data set [8] is T1, Prostaglandin G/H synthase 1 (Ovis aries) (UniProt P05979).
T1 sequence (whole entry): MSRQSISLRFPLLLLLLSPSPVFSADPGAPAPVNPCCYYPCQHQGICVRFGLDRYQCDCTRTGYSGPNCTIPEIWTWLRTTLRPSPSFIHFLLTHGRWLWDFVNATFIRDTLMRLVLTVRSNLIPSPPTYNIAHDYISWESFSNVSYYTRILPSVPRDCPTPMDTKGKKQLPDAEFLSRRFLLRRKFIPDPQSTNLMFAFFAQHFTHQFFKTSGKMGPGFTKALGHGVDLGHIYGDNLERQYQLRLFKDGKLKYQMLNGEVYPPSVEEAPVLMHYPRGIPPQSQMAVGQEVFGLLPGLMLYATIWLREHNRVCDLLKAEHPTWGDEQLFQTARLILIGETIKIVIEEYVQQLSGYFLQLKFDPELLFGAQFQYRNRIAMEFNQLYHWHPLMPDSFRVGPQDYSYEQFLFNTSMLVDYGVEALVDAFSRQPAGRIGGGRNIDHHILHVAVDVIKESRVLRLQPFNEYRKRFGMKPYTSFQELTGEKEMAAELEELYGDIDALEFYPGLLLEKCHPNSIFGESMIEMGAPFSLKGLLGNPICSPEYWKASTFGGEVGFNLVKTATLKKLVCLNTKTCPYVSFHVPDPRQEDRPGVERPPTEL
Nature of the data set: Inhibition of ovine COX1 assessed as residual enzyme activity at 10 uM relative to untreated control. The procedure, abridged: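 Purified ovine COX-1 (50 units) in 1 ml of 100 mM Tris pH 8 containing 5 mM glutathione, 5 µM hemoglobin and 100 µM EDTA was preincubated with compound for 5 min at 4 °C and prewarmed 60 s at 37 °C. The reaction was started with 5 µM AA and run 5 min at 37 °C, and 12-HHT was analysed by HPLC.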

The test system of data set [9] is Rattus norvegicus. Nature of the data set: Antiinflammatory activity in Wistar Han rat assessed as LTB4 level at 4 mg/kg, ip administered 30 mins before carrageenan challenge (reference value: 1.17 +/- 0.21 ng). The note with it: route intraperitoneal. In kind it is functional.
In another data set the test system is A549. Nature of the data set: Toxicity in human A549 cells assessed as reduction of cell viability by MTT assay. In kind it is cell-based. In outline:
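A549 cells (4×10^4 per 100 µl) were plated for 16 h, then exposed to compounds at 30 µM (DMSO ≤0.3%) for 5 h. MTT was added for 4 h, formazan was solubilized in 10% SDS/20 mM HCl, and absorbance at 595 nm was read relative to vehicle-treated cells.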

The target of data set [10] is T2, Prostaglandin G/H synthase 2 (Homo sapiens) (UniProt P35354).
T2 sequence (whole entry): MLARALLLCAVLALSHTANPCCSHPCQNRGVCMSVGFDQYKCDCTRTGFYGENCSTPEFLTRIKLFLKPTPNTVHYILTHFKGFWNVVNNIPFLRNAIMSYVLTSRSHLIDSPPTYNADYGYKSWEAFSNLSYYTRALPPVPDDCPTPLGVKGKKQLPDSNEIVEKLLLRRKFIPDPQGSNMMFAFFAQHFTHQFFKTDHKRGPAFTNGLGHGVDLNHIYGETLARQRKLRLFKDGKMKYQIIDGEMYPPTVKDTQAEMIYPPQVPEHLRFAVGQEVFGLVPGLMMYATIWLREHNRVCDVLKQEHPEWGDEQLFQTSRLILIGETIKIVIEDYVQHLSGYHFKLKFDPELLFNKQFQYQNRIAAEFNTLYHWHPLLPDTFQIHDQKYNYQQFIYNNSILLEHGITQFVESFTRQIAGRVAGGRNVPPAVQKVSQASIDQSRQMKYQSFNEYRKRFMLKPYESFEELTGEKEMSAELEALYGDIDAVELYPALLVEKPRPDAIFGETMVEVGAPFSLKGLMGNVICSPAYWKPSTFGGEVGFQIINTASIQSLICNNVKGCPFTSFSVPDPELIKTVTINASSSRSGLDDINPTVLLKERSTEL
Nature of the data set: Inhibition of COX2 in IL1-beta induced human A549 cells assessed as 6-keto-PGF1-alpha formation up to 30 uM preincubated for 15 mins by ELISA. The format is cell-based. In outline: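 A549 cells were induced with IL-1β (1 ng/ml, 72 h, 2% FCS). Cells at 5×10^6 per ml PBS with 1 mM CaCl2 were preincubated 15 min at 37 °C, then given 30 µM AA for 15 min at 37 °C, and the reaction was stopped on ice. Released 6-keto PGF1α was measured by monoclonal-antibody ELISA with β-galactosidase tracer read at 550 nm.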

Data set [11] relates to Rattus norvegicus. Nature of the data set: Antiinflammatory activity in Wistar Han rat assessed as PGE2 level at 4 mg/kg, ip administered 30 mins before carrageenan challenge (reference value: 2.79 +/-0.39 ng). The format is functional. The note with it: route intraperitoneal.

Prostaglandin G/H synthase 1 (Homo sapiens), sequence (P23219 whole entry): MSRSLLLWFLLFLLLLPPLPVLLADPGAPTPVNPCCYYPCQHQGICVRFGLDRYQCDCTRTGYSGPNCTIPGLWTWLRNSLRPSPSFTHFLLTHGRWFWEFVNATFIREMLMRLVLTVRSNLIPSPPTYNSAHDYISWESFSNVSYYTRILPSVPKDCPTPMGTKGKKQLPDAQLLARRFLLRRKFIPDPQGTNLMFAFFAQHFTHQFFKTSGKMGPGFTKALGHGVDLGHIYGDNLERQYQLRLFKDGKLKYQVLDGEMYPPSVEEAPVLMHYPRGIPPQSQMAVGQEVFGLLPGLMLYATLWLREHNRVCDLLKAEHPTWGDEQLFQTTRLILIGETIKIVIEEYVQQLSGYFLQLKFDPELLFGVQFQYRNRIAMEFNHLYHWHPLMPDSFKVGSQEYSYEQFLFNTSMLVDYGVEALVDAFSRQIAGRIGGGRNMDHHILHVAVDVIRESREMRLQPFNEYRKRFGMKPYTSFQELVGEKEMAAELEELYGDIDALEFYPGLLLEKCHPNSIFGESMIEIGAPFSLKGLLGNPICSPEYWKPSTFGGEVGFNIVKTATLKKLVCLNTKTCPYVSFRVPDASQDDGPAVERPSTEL

One may read the inhibition as the relative decrease from the control value, in per cent. One may read the inhibition in vivo as the percentage by which the read-out fell short of the control. Consider `CCOC(=O)c1c(Cc2cccc(Cl)c2)[nH]c2c1cc(O)c1ccccc12`, for which the inhibition result with Rattus norvegicus [1] and with Rattus norvegicus [4] was “Active” each time. The inhibition in vivo at 4 mg/kg in the data set on Mus musculus [2] worked out at 61%. Also, the inhibition in vivo at 0.25 mg/kg in the data set on Mus musculus [3] was 37%. Also, the inhibition in data set [5] turned out to be 43%. Also, the Activity in the data set with Rattus norvegicus [6] is 2.02 ng; in data set [8] it was 12%; in the data set with Rattus norvegicus [9], 0.6 ng; in the data set with A549, “Non-toxic”; with Rattus norvegicus [11], 1.3 ng. Moreover, in the data set on Mus musculus [7], the inhibition in vivo at 1 mg/kg amounted to 53%. Besides, the inhibition entry in data set [10] is “inactive”.
